# Measured values taken from ChEMBL document CHEMBL1151796, “Novel anticancer agents, kayeassamins C-I from the flower of Kayea assamica of Myanmar” (2008).
# Assays:
# PANC-1 [1] = experiment: Cytotoxicity against human PANC1 cells in nutrient-deprived condition; type: functional
# Outline: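 PANC-1 cells seeded at 2×10^4 per well, grown 24 h in DMEM at 37 °C, 5% CO₂, PBS-washed, then switched to nutrient-deprived medium (NDM) or DMEM with serial dilutions of pure compounds (1–256 µM). Incubated 24 h, washed, then 2 h with DMEM containing 10% WST-8 and read at 450 nm. Endpoint reported as PC₁₀₀.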
# PANC-1 [2] = experiment: Cytotoxicity against human PANC1 cells in nutrient-deprived condition assessed as complete preferential cell death at 1 uM; type: functional, cell-based; conditions: TDE = time-dependent effect
# Outline: (§1)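 PANC-1 cells (2×10^4 per well, 24 h preculture in DMEM, 37 °C, 5% CO₂) were PBS-washed and exposed in NDM or DMEM for 3, 6, 9, 12 and 24 h. Morphology was checked by phase-contrast microscopy at 20×. Cells were then washed and given 2 h of 10% WST-8 in DMEM, with absorbance read at 450 nm. Viability was taken from the mean of three wells.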
# PANC-1 [3] = experiment: Cytotoxicity against human PANC1 cells in nutrient-deprived condition assessed as preferential cell death within 3 hrs; type: functional, cell-based; outline: as §1
Structure (SMILES),Cytotoxicity (PANC-1 [1]),further results
CCCC(=O)c1c(O)c(CC=C(C)C)c2oc(=O)cc(CCC)c2c1O,2 µM,–
CC[C@H](O)c1cc(=O)oc2c(C/C=C(\C)CCC=C(C)C)c(O)c(C(=O)CC(C)C)c(O)c12 [KAYEASSAMIN D],1 µM,Activity (PANC-1 [2]): tde
CCCC(=O)c1c(O)c(C/C=C(\C)CCC=C(C)C)c(O)c2c([C@@H](O)CC)cc(=O)oc12 [KAYEASSAMIN A],1 µM,–
CC[C@H](O)c1cc(=O)oc2c(CC=C(C)C)c(O)c(C(=O)CC(C)C)c(O)c12 [KAYEASSAMIN G],1 µM,Activity (PANC-1 [3]; TDE = time-dependent effect): tde
CCCC(=O)c1c2c(c3oc(=O)cc(-c4ccccc4)c3c1O)C=CC(C)(C)O2,>256 µM,–
CC[C@H](O)c1cc(=O)oc2c(C(=O)CC(C)C)c(O)c3c(c12)OC(C)(C)C=C3,32 µM,–
CCCC(=O)c1c(O)c2c(c3c([C@@H](O)CC)cc(=O)oc13)OC(C)(CCC=C(C)C)C=C2 (stereo not given in full) [KAYEASSAMIN I],64 µM,–
CCCC(=O)c1c(O)c(CC=C(C)C)c2oc(=O)cc(-c3ccccc3)c2c1O [MAMMEA A/AC],16 µM,–
CCCC(=O)c1c(O)c(C/C=C(\C)CCC=C(C)C)c2oc(=O)cc([C@@H](O)CC)c2c1O [KAYEASSAMIN B],1 µM,–
CCCC(=O)c1c2c(c3oc(=O)cc(CCC)c3c1O)CC(C(C)(C)O)O2 (stereo not given),64 µM,–
CCC(C)C(=O)c1c(O)c(CC=C(C)C)c2oc(=O)cc([C@@H](O)CC)c2c1O (stereo not given in full) [KAYEASSAMIN F],2 µM,–
COc1cc(C[C@H]2C(=O)OC[C@@H]2Cc2ccc(OC)c(OC)c2)ccc1O [ARCTIGENIN],1 µM,–
CCCC(=O)c1c(O)c(CC=C(C)C)c(O)c2c(-c3ccccc3)cc(=O)oc12,8 µM,–
CC(C)CC(=O)c1c2c(c3oc(=O)cc(-c4ccccc4)c3c1O)C=CC(C)(C)O2 [MAMMEIGIN],32 µM,–
CCCC(=O)c1c(O)c(CC=C(C)C)c2oc(=O)cc3c2c1OC(C)C3 (stereo not given) [KAYEASSAMIN H],64 µM,–
CCC(C)C(=O)c1c(O)c(C/C=C(\C)CCC=C(C)C)c2oc(=O)cc([C@@H](O)CC)c2c1O (stereo not given in full) [KAYEASSAMIN C],4 µM,–
CCCC(=O)c1c(O)c(CC=C(C)C)c2oc(=O)cc([C@@H](O)CC)c2c1O [KAYEASSAMIN E],1 µM,Activity (PANC-1 [3]): Dose-dependent effect
